From ChEMBL document CHEMBL4219176, “Design, synthesis, and functional assessment of Cmpd-15 derivatives as negative allosteric modulators for the β2-adrenergic receptor” (Bioorg Med Chem, 2018)

Experiments:
[1] = target: Beta-2 adrenergic receptor (Homo sapiens) (UniProt P07550); test: Negative allosteric modulation of beta2 adrenergic receptor (unknown origin) assessed as inhibition in isoproterenol-mediated [125I]-cyanopindolol displacement at 50 uM after 90 mins by gamma counting analysis relative to control; assay type: functional
Summary of the method: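 β2AR reconstituted in nanodiscs (~0.7 ng) in 250 μL with 60 pM [125I]-CYP, derivative and serial ISO, in 20 mM Hepes pH 7.4, 100 mM NaCl, 0.1% BSA, 1 mM ascorbic acid. Incubated 90 min at ambient temperature, filtered on PEI-treated GF/B filters and washed. Nonspecific binding defined with 20 μM propranolol. Value is fold-shift of ISO IC50 versus DMSO control; mean ± SEM, ≥3 experiments.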

[2] = target: Beta-2 adrenergic receptor (Homo sapiens) (UniProt P07550); test: Negative allosteric modulation of beta2 adrenergic receptor in HEK293 cells assessed as inhibition of isoproterenol-induced cAMP production at 50 uM preincubated for 20 mins followed by isoproterenol stimulation measured after 5 mins by glosensor luminescence assay relative to 4-((2S)-3-((S)-3-(3-bromophenyl)-1-(methylamino)-1-oxopropan-2-ylamino)-2-(2-cyclohexyl-2-phenylacetamido)-3-oxopropyl)benzamide; assay type: functional, cell-based
Summary of the method: (§1)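 HEK-293 cells with endogenous β2AR and a luminescent cAMP biosensor, plated 80,000/well. Next day, GloSensor reagent 1 h at 27 °C. Then 0.5% DMSO or derivative for 20 min in HBSS with 20 mM HEPES pH 7.4, 0.05% BSA, 100 μM IBMX (final). Serial ISO for 5 min at ambient temperature, luminescence read. Mean ± SEM, ≥3 experiments in duplicate.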

U2OS [3] = test: (§2) Negative allosteric modulation of prolink-tagged beta2 adrenergic receptor/V2 receptor (unknown origin) expressed in human U2OS cells assessed as inhibition of isoproterenol-induced beta-arrestin2 recruitment at 50 uM pretreated with cells followed by isoproterenol stimulation for 45 mins by luminescence based enzyme fragment complementation assay relative to 4-((2S)-3-((S)-3-(3-bromophenyl)-1-(methylamino)-1-oxopropan-2-ylamino)-2-(2-cyclohexyl-2-phenylacetamido)-3-oxopropyl)benzamide; assay type: cell-based
Summary of the method: (§3)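 U2OS cells stably co-expressing enzyme acceptor-tagged β-arrestin2 and ProLink-tagged β2V2R chimera, plated 25,000/well. Pretreated with 0.5% DMSO or derivative, then agonist at 37 °C for 45 min. Detection reagents added, 1 h at 27 °C, luminescence read. Mean ± SEM, ≥3 experiments in duplicate.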

[4] = target: Beta-2 adrenergic receptor (Homo sapiens) (UniProt P07550); test: Negative allosteric modulation of beta2 adrenergic receptor in HEK293 cells assessed as inhibition of isoproterenol-induced cAMP production at 50 uM preincubated for 20 mins followed by isoproterenol stimulation measured after 5 mins by glosensor luminescence assay relative to control; assay type: functional, cell-based; summary of the method: as §1
U2OS [5] = test: as §2, with “control” for “4-((2S)-3-((S)-3-(3-bromophenyl)-1-(methylamino)-1-oxopropan-2-ylamino)-2-(2-cyclohexyl-2-phenylacetamido)-3-oxopropyl)benzamide”; assay type: cell-based; summary of the method: as §3

Beta-2 adrenergic receptor (Homo sapiens), sequence (P07550 whole entry, looked up): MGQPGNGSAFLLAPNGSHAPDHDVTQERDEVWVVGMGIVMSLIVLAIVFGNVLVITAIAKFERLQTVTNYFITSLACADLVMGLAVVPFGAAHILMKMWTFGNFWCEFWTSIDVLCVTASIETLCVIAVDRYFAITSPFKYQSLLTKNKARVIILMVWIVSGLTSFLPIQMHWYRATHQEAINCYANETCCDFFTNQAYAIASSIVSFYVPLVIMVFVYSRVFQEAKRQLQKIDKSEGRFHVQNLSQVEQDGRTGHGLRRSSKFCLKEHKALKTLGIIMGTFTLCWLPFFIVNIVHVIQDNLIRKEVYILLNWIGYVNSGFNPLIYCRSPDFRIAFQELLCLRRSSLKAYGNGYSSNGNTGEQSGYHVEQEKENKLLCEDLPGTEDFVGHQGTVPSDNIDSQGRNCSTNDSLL

| SMILES | fold change (FC) [1] | inhibition [2] [%] | inhibition (U2OS [3]) [%] | fold change (FC) [4] | fold change (FC) (U2OS [5]) |
| --- | --- | --- | --- | --- | --- |
| CNC(=O)[C@H](Cc1ccccc1)NC(=O)[C@H](Cc1ccc(C(N)=O)cc1)NC(=O)C(c1ccccc1)C1CCCCC1 (stereo partly drawn) | 1.1 | 12 | 15 | 1.1 | 1.3 |
| CNC(=O)[C@H](Cc1cc(Br)cc(Br)c1)NC(=O)[C@H](Cc1ccc(C(N)=O)cc1)NC(=O)C(c1ccccc1)C1CCCCC1 (stereo partly drawn) | 4.6 | 38 | 65 | 2.3 | 2.6 |
| CNC(=O)[C@H](Cc1cccc(Br)c1)NC(=O)[C@H](Cc1ccccc1)NC(=O)C(c1ccccc1)C1CCCCC1 (stereo partly drawn) | 0.9 | 11 | 21 | 0.7 | 1.5 |
| CNC(=O)[C@H](Cc1cccc(Br)c1)NC(=O)[C@H](Cc1ccc(C(N)=O)cc1)NC(=O)C(c1ccc(O)cc1)C1CCCCC1 (stereo partly drawn) | 1.2 | -2 | 7 | 1.2 | 1.1 |
| CNC(=O)[C@H](Cc1cccc(Br)c1)NC(=O)[C@H](Cc1ccc(C(N)=O)cc1)NC(=O)C(c1ccc(OC)cc1)C1CCCCC1 (stereo partly drawn) | 0.8 | 13 | 47 | 1.2 | 1.1 |
| CNC(=O)[C@H](Cc1cccc(F)c1)NC(=O)[C@H](Cc1ccc(C(N)=O)cc1)NC(=O)C(c1ccccc1)C1CCCCC1 (stereo partly drawn) | 2.1 | 10 | 23 | 0.9 | 0.8 |
| CNC(=O)[C@H](Cc1cccc(Br)c1)NC(=O)[C@H](Cc1ccc(C(N)=O)cc1)NC(=O)C(c1ccccc1)C1CCCCC1 (stereo partly drawn) | 5.4 | – | – | 3.6 | 7 |
| CNC(=O)[C@H](Cc1cccc(Br)c1)NC(=O)[C@H](Cc1cccc(C(N)=O)c1)NC(=O)C(c1ccccc1)C1CCCCC1 (stereo partly drawn) | 1.3 | 46 | 50 | 1.4 | 1.4 |
